Structures are written as SMILES.

In ChEMBL document CHEMBL1152633, “Synthesis and biological evaluation of flavan-3-ol derivatives as positive modulators of GABAA receptors” (Bioorg Med Chem, 2009) one finds Activity, EC50 and fold change (FC) data, which are given here for 28 compounds.

The target in assay [1] is T1, GABA-A receptor; alpha-1/beta-2/gamma-2 (Homo sapiens) (UniProt P14867+P47870+P18507). In words: Modulatory activity at human GABAA alpha-1-beta-2-gamma-2L receptor expressed in Xenopus laevis oocytes assessed as potentiation of GABA EC5-induced currents at 30 uM by two-electrode voltage clamp assay. Type of assay: cell-based. To be noted: Oocyte. The method, boiled down: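 Stage V–VI oocytes were injected with 2–3 ng cRNA (α:β:γ 1:1:2) and kept 3–4 days at 16 °C in ND96 with pyruvate, theophylline and gentamycin. Two-electrode voltage clamp was run in ND96 at pH 7.5 with 3 M KCl electrodes. Test drug was co-applied with GABA EC5, with a 5–10 min washout between applications. Currents were normalised to a reference modulator at the same concentration on the same cell (n ≤ 5).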

Assay [2] deals with T2, GABA-A receptor; alpha-1/beta-2/gamma-2 (Homo sapiens, UniProt P14867+P18507+P47870).
T2 sequence (P14867 whole entry): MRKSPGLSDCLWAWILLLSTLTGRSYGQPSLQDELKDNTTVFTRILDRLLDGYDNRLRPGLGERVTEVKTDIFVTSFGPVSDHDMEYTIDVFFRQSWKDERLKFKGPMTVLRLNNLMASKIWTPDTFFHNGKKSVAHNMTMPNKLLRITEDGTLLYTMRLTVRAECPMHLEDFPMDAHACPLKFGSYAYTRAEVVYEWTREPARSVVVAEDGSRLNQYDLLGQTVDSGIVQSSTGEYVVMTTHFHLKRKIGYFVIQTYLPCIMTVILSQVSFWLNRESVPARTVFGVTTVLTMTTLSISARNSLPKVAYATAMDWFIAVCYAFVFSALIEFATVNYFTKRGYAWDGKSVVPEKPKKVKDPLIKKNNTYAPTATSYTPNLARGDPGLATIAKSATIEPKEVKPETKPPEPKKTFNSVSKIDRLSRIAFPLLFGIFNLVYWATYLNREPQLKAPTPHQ
T2 sequence (P47870 whole entry): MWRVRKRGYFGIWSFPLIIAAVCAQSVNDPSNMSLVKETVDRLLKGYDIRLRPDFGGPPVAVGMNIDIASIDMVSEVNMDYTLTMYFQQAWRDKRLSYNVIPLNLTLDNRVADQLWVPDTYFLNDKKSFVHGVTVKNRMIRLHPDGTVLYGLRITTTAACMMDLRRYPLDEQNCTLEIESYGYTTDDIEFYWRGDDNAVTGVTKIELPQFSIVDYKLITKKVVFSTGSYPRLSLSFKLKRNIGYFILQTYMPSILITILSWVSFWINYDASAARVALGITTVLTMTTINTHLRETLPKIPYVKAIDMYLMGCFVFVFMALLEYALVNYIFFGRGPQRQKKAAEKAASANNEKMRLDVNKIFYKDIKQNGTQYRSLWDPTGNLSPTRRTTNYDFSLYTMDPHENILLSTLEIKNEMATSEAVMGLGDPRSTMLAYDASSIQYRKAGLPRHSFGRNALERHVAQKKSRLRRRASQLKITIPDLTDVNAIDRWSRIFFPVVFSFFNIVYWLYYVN
T2 sequence (P18507 whole entry): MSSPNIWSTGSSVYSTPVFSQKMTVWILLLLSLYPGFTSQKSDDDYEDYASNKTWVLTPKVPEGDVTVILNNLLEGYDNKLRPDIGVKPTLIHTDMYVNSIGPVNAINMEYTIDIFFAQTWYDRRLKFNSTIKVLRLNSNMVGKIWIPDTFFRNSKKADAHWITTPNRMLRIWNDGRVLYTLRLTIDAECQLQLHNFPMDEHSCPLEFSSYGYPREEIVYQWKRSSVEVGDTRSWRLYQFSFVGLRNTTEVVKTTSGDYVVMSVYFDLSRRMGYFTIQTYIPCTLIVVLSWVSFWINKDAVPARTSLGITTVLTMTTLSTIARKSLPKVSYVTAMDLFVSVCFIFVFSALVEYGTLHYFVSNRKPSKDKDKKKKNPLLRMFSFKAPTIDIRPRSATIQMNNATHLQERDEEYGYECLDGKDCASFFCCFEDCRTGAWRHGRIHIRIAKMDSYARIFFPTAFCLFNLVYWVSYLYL
Briefly: Modulatory activity at human GABAA alpha-1-beta-2-gamma-2L receptor expressed in Xenopus laevis oocytes assessed as potentiation of GABA EC5-induced currents by two-electrode voltage clamp assay. It is filed as cell-based, Oocyte. A digest of the protocol: (§1)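 Oocytes were injected with cRNA (α:β:γ 1:1:2) and incubated 3–4 days at 16 °C in ND96. TEVC was run in ND96 at pH 7.5, co-applying the drug at a range of concentrations with GABA EC5, with a 5–10 min washout between applications. Potentiation = (Idrug − IGABA) × 100/IGABA. Data are mean ± SEM, n ≥ 8, from at least two oocyte batches.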

The target of assay [3] is T1, GABA-A receptor; alpha-1/beta-2/gamma-2 (Homo sapiens). Briefly: Modulatory activity at human GABAA alpha-1-beta-2-gamma-2L receptor expressed in Xenopus laevis oocytes assessed as potentiation of GABA EC5-induced currents at 30 uM by two-electrode voltage clamp assay relative to untreated control. Type of assay: cell-based. To be noted: Oocyte. The method, boiled down:
as §1

Assay [4] has the same target. In words: Modulatory activity at human GABAA alpha-1-beta-2-gamma-2L receptor expressed in Xenopus laevis oocytes assessed as potentiation of GABA EC5-induced currents at 50 uM by two-electrode voltage clamp assay relative to untreated control. To be noted: Oocyte. Type of assay: cell-based. The method, boiled down: as §1

Regarding `COc1ccc([C@@H]2Oc3ccccc3C[C@H]2O)cc1`, the Activity in assay [1] was less than 50%.

For `COc1ccc([C@H]2Oc3ccc(OC)cc3C[C@H]2OC(C)=O)cc1`, in assay [1], the Activity was less than 50%.

Consider `COc1ccc([C@H]2Oc3ccccc3C[C@@H]2OC(C)=O)cc1`, for which the Activity in assay [1] was greater than 50%.

On to `COc1ccc([C@H]2Oc3ccccc3C[C@H]2OC(C)=O)cc1`, for which, in assay [1], the Activity was less than 50%.

With `COc1ccc([C@@H]2Oc3ccccc3C[C@H]2OC(C)=O)cc1OC`, the 50% effective concentration (EC50) in assay [2] came out at 6.68 µM. Moreover, the fold change (FC) in assay [3] is 14.7. For the same compound, in assay [1], the Activity was greater than 50%.

On to `COc1ccc([C@@H]2Oc3ccccc3C[C@H]2OC(C)=O)cc1`, for which the EC50 in assay [2] stood at 13.7 µM. For the same compound, the fold change (FC) in assay [4] is 8.5. In addition, the Activity in assay [1] was 700%.

Take `COc1ccc([C@H]2Oc3cc(OCc4ccccc4)ccc3C[C@H]2OC(C)=O)cc1`: in assay [1], the Activity was less than 50%.

For the compound `COc1ccc([C@@H]2Oc3ccc(C)cc3C[C@H]2OC(C)=O)cc1OC`, in assay [1], the Activity is greater than 50%.

Turning to `COc1ccc([C@H]2Oc3ccc(C)cc3C[C@@H]2OC(C)=O)cc1OC`, the Activity in assay [1] was less than 50%.

Regarding `COc1ccc([C@@H]2Oc3cc(OCc4ccccc4)ccc3C[C@H]2OC(C)=O)cc1`, the Activity in assay [1] is less than 50%.

As for `COc1ccc([C@@H]2Oc3ccc(OC)cc3C[C@H]2OC(C)=O)cc1`, in assay [2], the EC50 came out at 15 µM. The Activity in assay [1] was greater than 50%.

In the case of `COc1ccc([C@@H]2Oc3cc(O)ccc3C[C@@H]2OC(C)=O)cc1`, the Activity in assay [1] was less than 50%.

On to `COc1ccc([C@H]2Oc3cc(O)ccc3C[C@@H]2OC(C)=O)cc1OC`, for which the Activity in assay [1] is less than 50%.

For `COc1ccc([C@@H]2Oc3cc(OCc4ccccc4)ccc3C[C@H]2OC(C)=O)cc1OC`, in assay [1], the Activity was less than 50%.

As to `COc1ccc([C@@H]2Oc3cc(O)ccc3C[C@H]2OC(C)=O)cc1`, the fold change (FC) in assay [4] was determined as 10.5. Also, the Activity in assay [1] is greater than 50%.

Consider `CC(=O)O[C@H]1Cc2ccccc2O[C@@H]1c1ccc2c(c1)OCO2`, for which, in assay [1], the Activity was greater than 50%.

As to `COc1ccc([C@H]2Oc3cc(OCc4ccccc4)ccc3C[C@@H]2OC(C)=O)cc1OC`, the Activity in assay [1] is less than 50%.

Consider `CC(=O)O[C@H]1Cc2ccccc2O[C@@H]1c1ccc(OCc2ccccc2)cc1`, for which, in assay [1], the Activity was less than 50%.

Turning to `CC(=O)O[C@H]1Cc2ccccc2O[C@@H]1c1ccc(O)cc1`, the Activity in assay [1] is less than 50%.

For the compound `CC(=O)O[C@@H]1Cc2ccccc2O[C@H]1c1ccc2c(c1)OCO2`, the Activity in assay [1] was greater than 50%.

Turning to `COc1ccc([C@@H]2Oc3cc(O)ccc3C[C@H]2OC(C)=O)cc1OC`, the EC50 in assay [2] turned out to be 12.1 µM. In addition, the fold change (FC) in assay [3] was 12. Besides, the Activity in assay [1] was greater than 50%.

For the compound `CC(=O)O[C@H]1Cc2ccccc2O[C@H]1c1ccc(OCc2ccccc2)cc1`, the Activity in assay [1] was less than 50%.

With `COc1ccc([C@H]2Oc3ccccc3C[C@@H]2OC(C)=O)cc1OC`, the Activity in assay [1] was greater than 50%.

For the compound `COc1ccc([C@@H]2Oc3ccccc3C[C@@H]2OC(C)=O)cc1`, in assay [1], the Activity is less than 50%.

Regarding `COc1ccc([C@H]2Oc3ccccc3C[C@H]2O)cc1`, the Activity in assay [1] was less than 50%.

With `COc1cc([C@@H]2Oc3ccccc3C[C@H]2OC(C)=O)cc(Br)c1OC`, in assay [1], the Activity is greater than 50%.

Regarding `CC(=O)O[C@H]1Cc2ccccc2O[C@H]1c1ccc(O)cc1`, the Activity in assay [1] was less than 50%.

Consider `COc1ccc([C@@H]2Oc3ccccc3C[C@@H]2OC(C)=O)cc1OC`, for which the Activity in assay [1] was less than 50%.
